Data taken from ChEMBL document CHEMBL1687740, “Cellular accumulation and pharmacodynamic evaluation of the intracellular activity of CEM-101, a novel fluoroketolide, against Staphylococcus aureus, Listeria monocytogenes, and Legionella pneumophila in human THP-1 macrophages” (Antimicrob Agents Chemother, 2009).
Values after ≈ are worked out from the molar mass of the structure shown. Active and inactive are the calls of the source. The rule behind the calls is not given here.

Columns and labels:
Staphylococcus aureus [1] = experiment: Antibacterial activity against methicillin-sensitive Staphylococcus aureus ATCC 25923 infected in human THP1 cells assessed as decrease of CFU after 24 hrs relative to initial inoculum; assay type: functional, THP-1
In short: (§1)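 THP-1 macrophages infected, non-phagocytosed bacteria removed, then exposed 24 h over a concentration range. Postphagocytosis inoculum (2.74 ± 0.55) × 10⁶ CFU/mg protein. Hill fit (slope 1). […] Cs = no change from inoculum, by graphical intrapolation. n = 3.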

Staphylococcus aureus [2] = experiment: Antibacterial activity against methicillin-sensitive Staphylococcus aureus ATCC 25923 assessed as decrease of CFU after 24 hrs relative to initial inoculum; assay type: functional
In short: (§2)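 24-h concentration-response in Mueller-Hinton broth; original inoculum (0.97 ± 0.24) × 10⁶ CFU/ml. Hill equation fit (slope factor 1). Emax = log10 CFU decrease from inoculum extrapolated to infinite concentration. Cs = concentration giving CFU equal to inoculum, by graphical intrapolation. Counts under five taken as below detection. n = 3.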

Staphylococcus aureus [3] = experiment: Antibacterial activity against methicillin-sensitive Staphylococcus aureus ATCC 25923 infected in human THP1 cells assessed as concentration required to no apparent bacterial growth after 24 hrs; assay type: functional, THP-1; in short: as §1
Staphylococcus aureus [4] = experiment: Antibacterial activity against methicillin-sensitive Staphylococcus aureus ATCC 25923 infected in human THP1 cells assessed as decrease of CFU after 24 hrs; assay type: functional, organism-based; conditions: ATCC 25923, THP-1, 24 h; in short: as §1
Listeria monocytogenes [5] = experiment: Antibacterial activity against Listeria monocytogenes EGD at pH 5.5 to 7.4 after 24 hrs; assay type: functional; conditions: EGD-e
THP-1 [6] = experiment: Drug uptake in human THP1 cells after 24 hrs in presence of verapamil; assay type: ADME, cell-based; conditions: thp-1, 24 h
In short: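 Accumulation at 37°C, 10 mg/liter drug, with verapamil 150 μM for 24 h. Microbiological assay normalized to cell protein. n = 3.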

Staphylococcus aureus [7] = experiment: Antibacterial activity against methicillin-sensitive Staphylococcus aureus ATCC 25923 assessed as decrease of CFU after 24 hrs; assay type: functional, organism-based; conditions: ATCC 25923, 24 h; in short: as §2
THP-1 [8] = experiment: Drug uptake in human THP1 cells after 24 hrs in presence of gemfibrozil; assay type: ADME, cell-based; conditions: thp-1, 24 h
In short: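 Accumulation at 37°C, 10 mg/liter drug, with gemfibrozil 250 μM for 24 h. Microbiological assay normalized to cell protein. n = 3.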

Staphylococcus aureus [9] = experiment: Antibacterial activity against methicillin-sensitive Staphylococcus aureus ATCC 25923 at pH 5.5 to 7.4 after 24 hrs; assay type: functional
Staphylococcus aureus [10] = experiment: Antibacterial activity against methicillin-sensitive Staphylococcus aureus ATCC 25923 assessed as concentration required to no apparent bacterial growth after 24 hrs; assay type: functional; in short: as §2
Legionella pneumophila [11] = experiment: Antibacterial activity against Legionella pneumophila ATCC 33153 after 48 hrs; assay type: functional; conditions: ATCC 33153, 48 h
In short: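 L. pneumophila MIC determined in α-ketoglutarate-buffered yeast extract broth, read after 48 h incubation.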

THP-1 [12] = experiment: Drug uptake in human THP1 cells at acidic pH after 30 mins; assay type: ADME, cell-based; conditions: thp-1, 0.5 h
In short: (§3)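 30-min accumulation at 37°C, 10 mg/liter extracellular, in culture medium at varied pH. Microbiological drug assay normalized to cell protein, converted at 5 μl/mg protein. n = 3.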

Listeria monocytogenes [13] = experiment: Antibacterial activity against Listeria monocytogenes EGD after 24 hrs; assay type: functional
Staphylococcus aureus [14] = experiment: Antibacterial activity against methicillin-sensitive Staphylococcus aureus ATCC 25923 after 24 hrs; assay type: functional; conditions: ATCC 25923, 24 h
Legionella pneumophila [15] = experiment: Antibacterial activity against Legionella pneumophila infected in human THP1 cells assessed as decrease of CFU after 48 hrs; conditions: THP-1, 48 h
Listeria monocytogenes [16] = experiment: Antibacterial activity against […] Listeria monocytogenes EGD assessed as concentration required to no apparent bacterial growth after 24 hrs; assay type: functional, EGD-e
Staphylococcus aureus [17] = experiment: Antibacterial activity against methicillin-sensitive Staphylococcus aureus ATCC 25923 infected in human THP1 cells assessed as decrease of intracellular CFU at 4 mg/liter; assay type: functional
In short: (§4)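 Phagocytosed bacteria in THP-1 macrophages exposed to a fixed extracellular concentration of 0.7 or 4 mg/liter; intracellular CFU followed over 6 h; three independent experiments.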

THP-1 [18] = experiment: Drug uptake in human THP1 cells at pH 6 to 7 after 30 mins; assay type: ADME, cell-based; conditions: thp-1, pH 6, 0.5 h; in short: as §3
Legionella pneumophila [19] = experiment: Antibacterial activity against Legionella pneumophila infected in human THP1 cells assessed as concentration required to no apparent bacterial growth after 48 hrs
Legionella pneumophila [20] = experiment: Antibacterial activity against Legionella pneumophila ATCC 33153 at pH 6.5 to 7.4 after 48 hrs; assay type: functional; conditions: ATCC 33153, 48 h
Listeria monocytogenes [21] = experiment: Antibacterial activity against […] Listeria monocytogenes EGD assessed as decrease of CFU after 24 hrs; assay type: functional, organism-based; conditions: EGD-e
Staphylococcus aureus [22] = experiment: Antibacterial activity against methicillin-sensitive Staphylococcus aureus ATCC 25923 assessed as decrease of CFU at 4 mg/liter; assay type: functional, organism-based
In short: (§5)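 Short-term 6-h time-kill in broth at pH 7.4 at fixed extracellular concentrations of 0.7 or 4 mg/liter; CFU followed over time; three independent experiments.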

THP-1 [23] = experiment: Drug uptake in human THP1 cells after 2 hrs in presence of monensin; assay type: ADME, cell-based; conditions: thp-1, 2 h
In short: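 Accumulation at 37°C, 10 mg/liter drug, with monensin 50 μM for 2 h. Microbiological assay normalized to cell protein. n = 3.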

Legionella pneumophila [24] = experiment: Antibacterial activity against Legionella pneumophila infected in human THP1 cells assessed as decrease of CFU after 48 hrs relative to initial inoculum
Listeria monocytogenes [25] = experiment: Antibacterial activity against […] Listeria monocytogenes EGD assessed as decrease of CFU after 24 hrs relative to initial inoculum; assay type: functional, EGD-e
Staphylococcus aureus [26] = experiment: Antibacterial activity against methicillin-sensitive Staphylococcus aureus ATCC 25923 assessed as decrease of CFU at 0.7 mg/liter; assay type: functional, organism-based; in short: as §5
THP-1 [27] = experiment: Drug uptake in human THP1 cells after 24 hrs relative to extracellular concentration; assay type: ADME, cell-based; conditions: thp-1, 24 h
In short: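 THP-1 cells incubated at 37°C with drug at 10 mg/liter extracellular, accumulation followed up to 24 h. Cell-associated drug assayed microbiologically with S. aureus ATCC 25923, normalized to cell protein (Folin-Ciocalteu/biuret) and converted at 5 μl/mg protein to the cellular/extracellular concentration ratio. n = 3.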

Staphylococcus aureus [28] = experiment: Antibacterial activity against methicillin-sensitive Staphylococcus aureus ATCC 25923 by time kill study; assay type: functional; in short: as §5
Staphylococcus aureus [29] = experiment: Antibacterial activity against methicillin-sensitive Staphylococcus aureus ATCC 25923 infected in human THP1 cells assessed as decrease of intracellular CFU at 0.7 mg/liter; assay type: functional, organism-based; conditions: THP-1; in short: as §4

SMILES | log10cfu (Staphylococcus aureus [1]) | log10cfu (Staphylococcus aureus [2]) | Activity (Staphylococcus aureus [3]) [mg/L] | EC50 (Staphylococcus aureus [4]) [µg/mL] | MIC (Listeria monocytogenes [5]) | Drug uptake (THP-1 [6]) | EC50 (Staphylococcus aureus [7]) [µg/mL] | Drug uptake (THP-1 [8]) | MIC (Staphylococcus aureus [9]) | Activity (Staphylococcus aureus [10]) [mg/L] | MIC (Legionella pneumophila [11]) [µg/mL] | Drug uptake (THP-1 [12]) | MIC (Listeria monocytogenes [13]) [µg/mL] | MIC (Staphylococcus aureus [14]) [µg/mL] | EC50 (Legionella pneumophila [15]) [µg/mL] | Activity (Listeria monocytogenes [16]) [mg/L] | Drug uptake (THP-1 [18]) | Activity (Legionella pneumophila [19]) [mg/L] | MIC (Legionella pneumophila [20]) [µg/mL] | EC50 (Listeria monocytogenes [21]) [µg/mL] | other results
CC[C@H]1OC(=O)[C@H](C)C(=O)[C@H](C)[C@@H](O[C@@H]2O[C@H](C)C[C@H](N(C)C)[C@H]2O)[C@](C)(OC)C[C@@H](C)C(=O)[C@H](C)[C@H]2N(CCCCn3cnc(-c4cccnc4)c3)C(=O)O[C@]12C [TELITHROMYCIN] | 0.04 | -1.23 | >50 | 0.11 (≈ 0.135 µM) | inactive | Active | 1.78 (≈ 2.19 µM) | Active | inactive | 3.4 | – | – | – | – | – | – | – | – | – | – | –
CC[C@H]1OC(=O)[C@H](C)[C@@H](O[C@H]2C[C@@](C)(OC)[C@@H](O)[C@H](C)O2)[C@H](C)[C@@H](O[C@@H]2O[C@H](C)C[C@H](N(C)C)[C@H]2O)[C@](C)(OC)C[C@@H](C)C(=O)[C@H](C)[C@@H](O)[C@]1(C)O [CLARITHROMYCIN] | -0.18 | -1.41 | 0.84 | 0.046 (≈ 0.0615 µM) | inactive | Active | 0.8 (≈ 1.07 µM) | Active | inactive | 1.32 | – | – | – | – | – | – | – | – | – | – | –
CC[C@H]1OC(=O)[C@H](C)[C@@H](O[C@H]2C[C@@](C)(OC)[C@@H](O)[C@H](C)O2)[C@H](C)[C@@H](O[C@@H]2O[C@H](C)C[C@H](N(C)C)[C@H]2O)[C@](C)(O)C[C@@H](C)CN(C)[C@H](C)[C@@H](O)[C@]1(C)O [AZITHROMYCIN] | -0.29 | -1 | 0.63 | 0.024 (≈ 0.032 µM) | inactive | Active | 0.12 (≈ 0.16 µM) | Active | inactive | 0.29 | 0.016 (≈ 0.0214 µM) | Not Active | 1 (≈ 1.34 µM) | 0.5 (≈ 0.668 µM) | 2.86 (≈ 3.82 µM) | 11.6 | Active | 2.9 | 0.01 (≈ 0.0134 µM) | 2.66 (≈ 3.55 µM) | Activity (Staphylococcus aureus [17]; THP-1): inactive; Activity (Staphylococcus aureus [22]): Active; Drug uptake (THP-1 [23]): Not Active; log10cfu (Legionella pneumophila [24]): -0.83; log10cfu (Listeria monocytogenes [25]): -0.81
CC[C@H]1OC(=O)[C@@](C)(F)C(=O)[C@H](C)[C@@H](O[C@@H]2O[C@H](C)C[C@H](N(C)C)[C@H]2O)[C@](C)(OC)C[C@@H](C)C(=O)[C@H](C)[C@H]2N(CCCCn3cc(-c4cccc(N)c4)nn3)C(=O)O[C@]12C [SOLITHROMYCIN] | -0.86 | -1.37 | 0.022 | 0.0068 (≈ 0.00805 µM) | 0.0039 µg/mL (≈ 0.00462 µM) | Active | 0.03 (≈ 0.0355 µM) | Active | – | 0.06 | 0.004 (≈ 0.00473 µM) | Not Active | 0.004 (≈ 0.00473 µM) | 0.06 (≈ 0.071 µM) | 0.052 (≈ 0.0615 µM) | 0.11 | Active | 0.018 | 0.005 (≈ 0.00592 µM) | 0.02 (≈ 0.0237 µM) | Activity (Staphylococcus aureus [26]): Active; fold change (FC) (THP-1 [27]): 350; Time (Staphylococcus aureus [28]): 6 h; log10cfu (Staphylococcus aureus [17]): 1.5; Activity (Staphylococcus aureus [29]): Active; MIC (Staphylococcus aureus [9]; ATCC 25923, 24 h): 0.06 µg/mL (≈ 0.071 µM); Drug uptake (THP-1 [23]): Not Active; log10cfu (Legionella pneumophila [24]): -1.03; log10cfu (Listeria monocytogenes [25]): -0.66
